Active and inactive are the calls of the source. No cut-off for these calls is given here.
Experiments:
[1] = Antiproliferative activity against human RIVA cells assessed as growth inhibition measured after 72 hrs by calcein AM dye-based fluorescence assay; type: functional, cell-based
Summary of the method: (§1)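 Cells exposed in triplicate to six concentrations for 72 h; calcein AM added for 1 h, live-cell fluorescence read at 485/538 nm (ex/em). GI50 taken from dose-response curves.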

[2] = test system: Mus musculus; assay: Ex vivo antitumor activity against human UPF1H cells xenografted NSG mouse decrease in phosphorylation of Rb at […] residue at 5 to 10 mg/kg, iv measured after 24 hrs by immunoblotting analysis; type: functional, organism-based
Summary of the method: (§2)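 Female NSG mice, 8-12 weeks old, implanted s.c. with lymphoma cells. Once tumors were palpable, mice received a single tail-vein i.v. dose (5 or 10 mg/kg) of compound dissolved in PBS. Mice were euthanized 24 h later. Tumors were excised, filtered through 45 µm nylon mesh and lysed, then proteins were analysed by immunoblotting.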

[3] = test system: Mus musculus; assay: Ex vivo antitumor activity against Maver1 xenografted NSG mouse assessed as induction of PARP1 cleavage at 10 mg/kg, iv measured after 24 hrs by immunoblotting analysis; type: functional, organism-based
Summary of the method: (§3)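 NSG mice bearing palpable s.c. tumors received a single i.v. dose (5 or 10 mg/kg) and were euthanized after 24 h. Excised tumors were filtered through 45 µm nylon mesh, lysed and run on SDS-PAGE, transferred to nitrocellulose, probed overnight with primary antibodies in PBS with 5% milk and 0.1% Tween 20, then peroxidase secondaries, with chemiluminescent detection.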

[4] = Antiproliferative activity against human OCI-Ly2 cells measured after 72 hrs by calcein AM dye-based fluorescence assay; type: functional; summary of the method: as §1
[5] = test system: Mus musculus; assay: Ex vivo antitumor activity against human UPF1H cells xenografted NSG mouse assessed as down regulation of XIAP expression at 5 to 10 mg/kg, iv measured after 24 hrs by immunoblotting analysis; type: functional, organism-based; summary of the method: as §2
[6] = test system: RPMI-8226; assay: Antiproliferative activity against human RPMI8226 cells assessed as growth inhibition measured after 72 hrs by calcein AM dye-based fluorescence assay; type: functional, cell-based; conditions: RPMI-8226, 72 h
[7] = Antiproliferative activity against human UPF7U cells assessed as growth inhibition measured after 72 hrs by calcein AM dye-based fluorescence assay; type: functional, cell-based; summary of the method: as §1
[8] = test system: Mus musculus; assay: Ex vivo antitumor activity against Maver1 xenografted NSG mouse assessed as down regulation of XIAP expression at 10 mg/kg, iv measured after 24 hrs by immunoblotting analysis; type: functional, organism-based; summary of the method: as §3
[9] = target: Casein kinase I isoform delta (Homo sapiens, UniProt P48730); assay: Inhibition of CK1delta (unknown origin) assessed as residual activity at 1 uM relative to control
Chain of Casein kinase I isoform delta (P48730 whole entry, looked up, canonical isoform): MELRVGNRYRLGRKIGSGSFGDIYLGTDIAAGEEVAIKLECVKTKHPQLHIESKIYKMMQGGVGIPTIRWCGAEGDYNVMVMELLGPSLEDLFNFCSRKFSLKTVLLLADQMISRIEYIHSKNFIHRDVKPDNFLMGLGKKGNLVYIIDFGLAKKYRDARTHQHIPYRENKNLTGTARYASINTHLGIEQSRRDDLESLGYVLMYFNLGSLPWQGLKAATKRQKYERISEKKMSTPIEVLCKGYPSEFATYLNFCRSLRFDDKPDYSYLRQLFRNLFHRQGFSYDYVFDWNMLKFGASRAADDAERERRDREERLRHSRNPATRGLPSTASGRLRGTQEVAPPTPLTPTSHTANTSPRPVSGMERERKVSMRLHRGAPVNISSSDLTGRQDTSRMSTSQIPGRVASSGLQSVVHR
Summary of the method: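 Single-concentration screen at 1 µM across a panel of 50 protein kinases sampling the human kinome; read-out is residual kinase activity (%).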

[10] = test system: Mus musculus; assay: Ex vivo antitumor activity against human Mino cells xenografted NSG mouse assessed as increase in cleaved caspase 7 expression at 5 to 10 mg/kg, iv measured after 24 hrs by immunoblotting analysis; type: functional, organism-based; summary of the method: as §3
[11] = test system: Maver1; assay: Antiproliferative activity against human Maver1 cells assessed as growth inhibition measured after 72 hrs by calcein AM dye-based fluorescence assay; type: functional, cell-based; conditions: Maver1, 72 h; summary of the method: as §1
[12] = species: Homo sapiens; assay: Induction of apoptosis in human Mino cells assessed as decrease in XIAP level at 12.5 nM for 2 to 24 hrs by immunoblotting analysis; type: functional, cell-based
Summary of the method: (§4)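 Lymphoma cell lines were cultured as the providers instruct and exposed to compound at several doses or for several times. Lysates were run on SDS-PAGE and blotted to nitrocellulose. Blots were blocked, incubated overnight with primary antibodies diluted in PBS with 5% milk and 0.1% Tween 20, then with peroxidase-conjugated secondaries, and detected by chemiluminescence on a CCD camera.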

[13] = test system: Mus musculus; assay: Ex vivo antitumor activity against human UPF1H cells xenografted NSG mouse decrease in phosphorylation of RNA polymerase 2 C-terminal domain at Ser 2 residue at 5 to 10 mg/kg, iv measured after 24 hrs by immunoblotting analysis; type: functional, organism-based; summary of the method: as §2
[14] = test system: Homo sapiens; assay: Antitumor activity against human HBL2 cells xenografted in NSG mouse assessed as inhibition of tumor growth at 10 mg/kg, iv administered daily measured every day during compound dosing by caliper method
[15] = test system: Mus musculus; assay: Ex vivo antitumor activity against human Mino cells xenografted NSG mouse assessed as cleavage of PARP1 at 5 to 10 mg/kg, iv measured after 24 hrs by immunoblotting analysis; type: functional, organism-based; summary of the method: as §3
[16] = test system: HT; assay: Antiproliferative activity against human HT cells assessed as growth inhibition measured after 72 hrs by calcein AM dye-based fluorescence assay; type: functional, cell-based; summary of the method: as §1
[17] = species: Homo sapiens; assay: Induction of apoptosis in human Mino cells assessed as effect on BCL-2 protein expression at 12.5 nM after 2 to 24 hrs by immunoblotting analysis; type: functional, cell-based; summary of the method: as §4
[18] = target: Cyclin-dependent kinase 7 (Homo sapiens) (UniProt P50613); assay: Inhibition of CDK7 in human Mino cells assessed as decrease in phosphorylation of RNA polymerase 2 C-terminal domain at Ser 5 residue at 12.5 nM by immunoblotting analysis; type: cell-based; conditions: TDE = time-dependent effect
Chain of Cyclin-dependent kinase 7 (Homo sapiens) (P50613 whole entry, the tested form may be a part): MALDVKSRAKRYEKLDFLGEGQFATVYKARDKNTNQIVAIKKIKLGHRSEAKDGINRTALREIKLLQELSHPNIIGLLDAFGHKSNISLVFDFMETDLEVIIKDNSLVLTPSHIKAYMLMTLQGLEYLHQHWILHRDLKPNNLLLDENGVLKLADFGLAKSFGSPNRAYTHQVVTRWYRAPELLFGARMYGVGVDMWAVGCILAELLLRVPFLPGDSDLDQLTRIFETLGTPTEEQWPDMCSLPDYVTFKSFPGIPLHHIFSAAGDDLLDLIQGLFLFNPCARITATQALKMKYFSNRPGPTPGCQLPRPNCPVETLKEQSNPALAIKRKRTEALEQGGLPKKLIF
Summary of the method: (§5)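 MINO lymphoma cells were treated at 12.5 nM, with time points over 24 h. Lysates were separated by SDS-PAGE and blotted to nitrocellulose. Phospho-RNA polymerase II CTD (Ser2, Ser5) and phospho-Rb (Ser608, Ser780) were probed with primary antibodies overnight and peroxidase-conjugated secondaries. Detection was by chemiluminescence on a CCD camera.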

[19] = test system: OCI-Ly3; assay: Antiproliferative activity against human OCI-LY3 cells assessed as growth inhibition measured after 72 hrs by calcein AM dye-based fluorescence assay; type: functional, cell-based; conditions: OCI-Ly3, 72 h; summary of the method: as §1
[20] = test system: HCT-116; assay: Antiproliferative activity against human HCT116 cells assessed as growth inhibition measured after 72 hrs by calcein AM dye-based fluorescence assay; type: functional, cell-based; conditions: HCT-116, 72 h; summary of the method: as §1
[21] = target: Cyclin-dependent kinase 7 (Homo sapiens) (UniProt P50613); assay: Inhibition of CDK7 in human Mino cells assessed as decrease in phosphorylation of Rb at Ser 608 residue at 12.5 nM by immunoblotting analysis; type: cell-based; conditions: TDE = time-dependent effect; summary of the method: as §5
[22] = species: Homo sapiens; assay: Induction of apoptosis in human Mino cells assessed as induction of PARP1 cleavage at 12.5 nM after 2 to 24 hrs by immunoblotting analysis; type: functional, cell-based; summary of the method: as §4
[23] = test system: Mus musculus; assay: Ex vivo antitumor activity against Maver1 xenografted NSG mouse assessed as increase in cleaved caspase9 expression at 10 mg/kg, iv measured after 24 hrs by immunoblotting analysis; type: functional, organism-based; summary of the method: as §3
[24] = target: CDK2/Cyclin A2 (Homo sapiens, UniProt P24941); assay: Inhibition of GST-tagged CDK2/Cyclin-A2 (unknown origin) expressed in Escherichia coli using histone H1 as substrate measured in presence of [gamma-33P]ATP
[25] = test system: Maver1; assay: Antitumor activity against human Maver1 cells xenografted in NSG mouse assessed as inhibition of tumor growth at 10 mg/kg, iv administered daily measured every day during compound dosing by caliper method; type: functional, organism-based
Summary of the method: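 Female NSG mice, 8-12 weeks old, given cells s.c.; once all had palpable tumors, daily i.v. tail-vein dosing at 10 mg/kg in PBS. Two perpendicular tumor diameters measured daily by caliper. Study ended when any mouse's tumor reached ≥2 cm. Groups: MINO n=10, MAVER-1 n=12, Hbl-2 n=8, VFN-M1 PDX n=10.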

GI50 [6]: 21.6 nM
Activity [9]: 11%
inhibition [18]: Tde
GI50 [19]: 7 nM
IC50 [19]: 7 nM
GI50 [20]: 21.6 nM
IC50 [20]: 22 nM
inhibition [21]: Tde
IC50 [24]: 6 nM
Structure (SMILES): CC(C)c1n[nH]c2c(NCc3ccc(-c4ccccn4)cc3)nc(SCCN)nc12
GI50 [1]: 11 nM
IC50 [1]: 11 nM
Activity [2]: Active
Activity [3]: Active
GI50 [4]: 28 nM
Activity [5]: Active
GI50 [7]: 12 nM
IC50 [7]: 12 nM
Activity [8]: Active
Activity [10]: Active
GI50 [11]: 13 nM
IC50 [11]: 13 nM
Activity [12]: Active
Activity [13]: Active
TGI [14]: Active
Activity [15]: Active
GI50 [16]: 19 nM
IC50 [16]: 19 nM
Activity [17]: inactive
Activity [22]: Active
Activity [23]: Active
TGI [25]: Active
